Most compounds without a hit are left out; they make up all but 0.86% or so of the library.
AF4-AF9 inh – inhibitors of human MLL-AF4/AF9 interaction | AlphaScreen, biotin-AF4 peptide binding to FLAG-AF9 | inhibition, % at 10 µM | 350,000 tested, 0.47% active | AID 651704;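 active = every replicate reaching a set inhibition limit, whatever the replicate mean, cut at about 25% in these data; inconclusive = mean inhibition reaches that limit but some replicates miss it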
Target sequence (P42568 whole entry, looked up): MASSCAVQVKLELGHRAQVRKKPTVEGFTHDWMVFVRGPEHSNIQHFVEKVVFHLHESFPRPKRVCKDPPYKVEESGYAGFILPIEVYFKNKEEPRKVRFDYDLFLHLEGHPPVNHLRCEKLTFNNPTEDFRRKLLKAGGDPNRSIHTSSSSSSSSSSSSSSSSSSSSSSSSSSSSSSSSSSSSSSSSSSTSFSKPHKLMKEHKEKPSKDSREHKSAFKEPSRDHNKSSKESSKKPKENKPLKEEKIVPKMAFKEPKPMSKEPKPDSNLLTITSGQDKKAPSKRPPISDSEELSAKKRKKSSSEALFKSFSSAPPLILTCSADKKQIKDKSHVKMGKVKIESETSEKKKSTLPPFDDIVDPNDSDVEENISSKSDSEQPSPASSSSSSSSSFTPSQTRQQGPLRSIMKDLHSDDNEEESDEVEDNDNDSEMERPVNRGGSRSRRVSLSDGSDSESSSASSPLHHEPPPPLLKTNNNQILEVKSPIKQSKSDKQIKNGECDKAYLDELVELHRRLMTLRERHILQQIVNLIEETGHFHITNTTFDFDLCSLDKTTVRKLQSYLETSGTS
Rtt109 HAT inh – inhibitors of Candida albicans Rtt109/Vps75 histone acetyltransferase; Q5AAJ8; purified Rtt109/Vps75, ThioGlo CoA-SH fluorescence, 4 h; inhibition, % at 34.9 µM; 330,000 tested, 0.16% active; AID 540336;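 active = inhibition of at least 50% in every replicate; inconclusive = best replicate reaches 50% inhibition but some replicates fall short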
S100A4 MyoIIA – inhibitors of human S100A4 binding to myosin IIA peptide; S100A4/TAMRA-MyoIIA peptide fluorescence polarization; inhibition, % at 10.7 µM; P26447; 360,000 tested, 0.14% active;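 active = mean inhibition of at least 70% across replicates, with every replicate also reaching that level; inconclusive = mean inhibition reaches 70% but some replicates fall short; inactive = mean inhibition below 70%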
Target sequence (P26447 whole entry, looked up): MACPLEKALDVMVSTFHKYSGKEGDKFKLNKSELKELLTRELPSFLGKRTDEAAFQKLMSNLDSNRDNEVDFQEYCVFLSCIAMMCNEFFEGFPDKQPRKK
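System – human S100A4 monomer protein, biochemical binding assay · Buffer or medium – Calcium-containing HEPES buffer, pH 7.2 · Timing – 5 min between mix addition and reading · Also added – TAMRA-labelled myosin IIA heavy-chain peptide probe, 5 nM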
ERAP1 inh – ERAP1 (human) enzyme inhibition; Q9NZ08; recombinant ERAP1, Leu-AMC fluorescence, 60 min; inhibition, % at 10.7 µM; 340,000 tested, 0.15% active; AID 652197;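 active = mean replicate inhibition of at least 30%, or all replicates individually reaching that 30% level; inactive = mean below 30% and not every replicate reaching it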
miR122 inh – miR-122 inhibition in Huh7 cells; Huh7 miR-122 Renilla luciferase sensor, 48 h; neutral wells = 0, positive control = 100; activation (reporter increase), % at 12.5 µM; 340,000 tested, 0.3% active;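 active = mean replicate activation score at least 90 and every replicate individually at or above 90; inconclusive = only one of the two criteria met; inactive = neither criterion met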;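 note: higher luciferase means less miR-122 activity so hits act as miR-122 inhibitors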
Alpha interfer – interferes with the AlphaScreen assay signal | shares compounds with AF4-AF9 inh | 530 tested, 45% active | AlphaScreen interference counter-screen, signal luminescence | AID 720494 | AC50, µM (top dose mostly 12 µM); cut-off not given, nearly all actives have AC50 up to about 14 µM
Of the large screens only hits and unclear results are named; the others gave an inactive call (follow-up assays come after a bar, where shown).

COc1ccccc1N1CCN(CCc2c[nH]c3cc4c(cc23)OCO4)CC1	AF4-AF9 inh 30.2 (no result: miR122 inh)
O=C1NC(=O)C(=Cc2cc3c(cc2[N+](=O)[O-])OCO3)C(=O)N1	Rtt109 HAT inh 73.6
Cc1ccc(-c2cc(-c3ccc(C)cc3)[n+](-c3ccc(C(=O)[O-])cc3)c(-c3ccc(C)cc3)c2)cc1	AF4-AF9 inh 26.4 (no result: ERAP1 inh) | Alpha interfer inactive
O=C(Cc1ccncc1)N1CCCCN2[C@H](CO)[C@H](c3ccc(C#Cc4ccccc4F)cc3)[C@@H]2C1	none (no result: Rtt109 HAT inh, S100A4 MyoIIA, ERAP1 inh)
COC(=O)[C@@H]1[C@@H](CO)[C@@H]2Cn3c(ccc(-c4ccccc4F)c3=O)[C@H]1N2CC1CCCC1	none (no result: Rtt109 HAT inh, miR122 inh)
CC[N+]12CCC(CC1)C(C(O)(c1ccccc1)c1ccccc1)C2 (stereo not given)	none
O=C(C1CC1)N1C[C@@H]2N[C@H](C1)[C@@H]2c1ccc(-c2ccncc2)cc1	none (no result: Rtt109 HAT inh, miR122 inh)
CCN(CC)P(=O)(c1n(CC)cc[n+]1CC)N(CC)CC	ERAP1 inh 108.6 (no result: miR122 inh)
COc1ccc2c3c([nH]c2c1)C(C)NCC3 (stereo not given)	AF4-AF9 inh 30.3
CC=Cc1ccc2n(c1=O)C[C@H]1[C@H](CO)[C@@H](C(=O)N(C)C)[C@@H]2N1C (mixture of isomers)	none (no result: Rtt109 HAT inh, miR122 inh)
CCCNC(=O)[C@H]1[C@H](CO)[C@H]2Cn3c(cccc3=O)[C@H]2N1CC	none (no result: Rtt109 HAT inh, miR122 inh)
C[N+](C)(C)CC#CCN1CCCC1=O	ERAP1 inh 73.4
CCCCCCCCCCCCCCCC[N+](C)(C)C	ERAP1 inh 42.4
CN(C)C(=O)[C@H]1[C@H](CO)[C@H]2Cn3c(cccc3=O)[C@@H]1N2CC1CC1	none (no result: Rtt109 HAT inh)
CCN1CCN(c2ccc(N)cc2C)CC1	AF4-AF9 inh 42.6 (no result: miR122 inh) | Alpha interfer 11.8µM
CCN1CCN(c2ccc(NC(C)=O)cc2Cl)CC1	none (no result: miR122 inh)
CCCCCC[N+](=O)[O-]	none (no result: AF4-AF9 inh)
CN(C)C(=S)SSC(=S)N(C)C	Rtt109 HAT inh 154.1
Cc1ccc2c(c1)C1C[N+](C)(CC(=O)c3ccc(Cl)cc3Cl)CCC1N2C(=O)c1ccc(F)cc1 (stereo not given)	Rtt109 HAT inh 56.6 (no result: miR122 inh)
COc1ccc2c(c1)c(CCN)c(C)n2Cc1ccccc1	AF4-AF9 inh 33.0 | Alpha interfer inactive
CCCNC(=O)N1[C@@H]2c3ccc(-c4cccc(C(=O)N(C)C)c4)c(=O)n3C[C@H]1[C@H](CO)[C@H]2C(=O)O	none (no result: Rtt109 HAT inh, miR122 inh)
O=C1NC(=O)C(=Cc2ccccc2[N+](=O)[O-])C(=O)N1	none (no result: miR122 inh)
CCN1CCN(c2ccc(N)cc2)CC1	AF4-AF9 inh 81.5 | Alpha interfer 4.52µM
CCCC(CCC)C(=O)OC[N+](C)(C)CCOC(=O)C(O)(c1ccccc1)C1CCCC1 (stereo not given)	Rtt109 HAT inh 56.7
CC(C)Nc1ccc(Nc2ccccc2)cc1	AF4-AF9 inh inconclusive | Alpha interfer inactive
O=C(O)Cn1cc(/C=C2\C(=O)NC(=O)N(c3ccc(Br)cc3)C2=O)c2ccccc21	S100A4 MyoIIA 101.4 (no result: Rtt109 HAT inh, miR122 inh)
O=C(Cc1cccnc1)N1CCCCN2[C@H](CO)[C@H](c3ccc(C#CC4(O)CCCC4)cc3)[C@H]2C1	none (no result: Rtt109 HAT inh)
Cc1cc(OCC(=O)NC(Cc2ccc(Cl)cc2)C(=O)O)c2c3c(c(=O)oc2c1)CCCC3 (stereo not given)	ERAP1 inh 31.4
C[n+]1c(-c2ccccc2)c2cc(N)ccc2c2ccc(N)cc21	AF4-AF9 inh 55.3, S100A4 MyoIIA 126.3 | Alpha interfer 8.5µM
Cc1cccc(-n2c(/C=C/c3ccc([N+](=O)[O-])o3)nc3ccccc3c2=O)c1	none
O=C(O)[C@H]1[C@H](CO)[C@H]2Cn3c(ccc(-c4cccnc4)c3=O)[C@@H]1N2S(=O)(=O)c1ccccc1F	none (no result: Rtt109 HAT inh)
c1ccc(-c2cc(-c3ccccc3)[n+](-c3ccccc3)c(-c3ccccc3)c2)cc1	none
CN1CC(C(=O)c2ccc(Cl)cc2)C(c2ccc(N(C)C)cc2)C1 (stereo not given)	AF4-AF9 inh 40.2 (no result: miR122 inh)
CC(C)NC(=O)N1[C@@H]2Cn3c(ccc(-c4cccc(C(=O)N(C)C)c4)c3=O)[C@H]1[C@@H](C(=O)O)[C@@H]2CO	none (no result: Rtt109 HAT inh, miR122 inh)
O=C1CN=C(c2ccc(Br)cc2)c2c(sc3c2CCCC3)N1CCN1CCCCC1	AF4-AF9 inh 32.3 | Alpha interfer inactive
c1ccc(-c2ccncc2)cc1	S100A4 MyoIIA 99.0
CCC(CO)(C(=O)OC1C[N+]2(C)CCC1CC2)c1ccccc1 (stereo not given)	ERAP1 inh 72.2
CN1CCN(c2ccc(N)cc2)CC1	none (no result: AF4-AF9 inh, S100A4 MyoIIA, ERAP1 inh)
NCC(O)c1cc(O)c(O)cc1F (stereo not given)	AF4-AF9 inh 53.3 | Alpha interfer inactive
CC=Cc1ccc2n(c1=O)C[C@@H]1[C@@H](CO)[C@H](C(=O)OC)[C@H]2N1CC1CCCC1 (mixture of isomers)	none (no result: Rtt109 HAT inh, miR122 inh)
COC(=O)[C@H]1[C@H](CO)[C@H]2Cn3c(ccc(-c4ccccc4OC)c3=O)[C@@H]1N2Cc1ccccc1	none (no result: Rtt109 HAT inh, S100A4 MyoIIA, ERAP1 inh, miR122 inh)
CCCN1[C@@H]2Cn3c(ccc(-c4ccc(F)cc4)c3=O)[C@H]1[C@@H](C(=O)OC)[C@@H]2CO	none (no result: Rtt109 HAT inh)
N#Cc1cccc(-c2ccc([C@H]3[C@@H](CO)N4CCCCN(C(=O)Cc5ccccc5)C[C@@H]34)cc2)c1	none (no result: Rtt109 HAT inh)
C#CCOc1ccc2c(c1)c(C(C)=O)c(C)n2Cc1ccccc1	none
O=C(Cc1cccnc1)N1CCCCN2[C@H](C1)[C@H](c1ccc(C#CC3(O)CCCC3)cc1)[C@@H]2CO	none (no result: Rtt109 HAT inh)
COC(=O)[C@@H]1[C@@H](CO)[C@@H]2Cn3c(ccc(-c4ccncc4)c3=O)[C@H]1N2CCc1ccccc1	none (no result: Rtt109 HAT inh, miR122 inh)
C[C@@H]1CN([C@@H](C)CO)C(=O)c2c(c3ccccc3n2C)-c2ccccc2CO[C@@H]1CN(C)C(=O)Oc1ccccc1	none (no result: Rtt109 HAT inh, miR122 inh)
COc1cccc2c1C(=O)c1c(O)c3c(c(O)c1C2=O)CC(O)(C(C)=NO)CC3OC1CC(N)C(O)C(C)O1 (stereo not given)	AF4-AF9 inh inconclusive, S100A4 MyoIIA active, ERAP1 inh 32.7
Cc1cc(OCC(=O)NCc2ccncc2)c2c3c(c(=O)oc2c1)CCC3	none
C[n+]1ccc(-c2ccncc2)cc1	ERAP1 inh 31.4
CN(C)c1ccc(-[n+]2c(-c3ccccc3)cc(-c3ccccc3)cc2-c2ccccc2)cc1	AF4-AF9 inh 31.0, Rtt109 HAT inh inconclusive
CC(C)(C)C(=O)OC[N+](C)(C)CCOC(=O)C(O)(c1ccccc1)C1CCCC1 (stereo not given)	none (no result: miR122 inh)
O=c1c2ccccc2nc(/C=C/c2ccc([N+](=O)[O-])o2)n1-c1ccc(O)cc1	miR122 inh 95.4

Compound activity (PubChem BioAssay)
